Experiments:
HepG2 [1] = assay: Antiproliferative activity against human HepG2 cells after 48 hrs by MTT assay; assay type: functional, cell-based; conditions: HepG2, 48 h
In short: (§1)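 Cells were seeded at 7 × 10³ per well and, after 24 h, exposed while growing exponentially to a range of concentrations for 48 h. MTT (5 mg/mL stock in PBS) was added for 6 h, followed by 10% SDS in 0.01 N HCl for a further 4 h at 37 °C, then absorbance read at 570 nm. Survival was taken as % of untreated cells. IC50 came from 6-well replicates in at least two independent experiments.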

[2] = Antiproliferative activity against human A16-F10 cells after 48 hrs by MTT assay; assay type: functional, cell-based; conditions: A16-F10, 48 h; in short: as §1
[3] = target: Epidermal growth factor receptor (Homo sapiens, UniProt P00533); assay: Inhibition of EGFR expressed in baculovirus infected Sf9 cells assessed as inhibition of autophosphorylation preincubated for 10 mins measured after 1 hr by DELFIA/Time-Resolved Fluorometry
Sequence of Epidermal growth factor receptor (P00533 whole entry): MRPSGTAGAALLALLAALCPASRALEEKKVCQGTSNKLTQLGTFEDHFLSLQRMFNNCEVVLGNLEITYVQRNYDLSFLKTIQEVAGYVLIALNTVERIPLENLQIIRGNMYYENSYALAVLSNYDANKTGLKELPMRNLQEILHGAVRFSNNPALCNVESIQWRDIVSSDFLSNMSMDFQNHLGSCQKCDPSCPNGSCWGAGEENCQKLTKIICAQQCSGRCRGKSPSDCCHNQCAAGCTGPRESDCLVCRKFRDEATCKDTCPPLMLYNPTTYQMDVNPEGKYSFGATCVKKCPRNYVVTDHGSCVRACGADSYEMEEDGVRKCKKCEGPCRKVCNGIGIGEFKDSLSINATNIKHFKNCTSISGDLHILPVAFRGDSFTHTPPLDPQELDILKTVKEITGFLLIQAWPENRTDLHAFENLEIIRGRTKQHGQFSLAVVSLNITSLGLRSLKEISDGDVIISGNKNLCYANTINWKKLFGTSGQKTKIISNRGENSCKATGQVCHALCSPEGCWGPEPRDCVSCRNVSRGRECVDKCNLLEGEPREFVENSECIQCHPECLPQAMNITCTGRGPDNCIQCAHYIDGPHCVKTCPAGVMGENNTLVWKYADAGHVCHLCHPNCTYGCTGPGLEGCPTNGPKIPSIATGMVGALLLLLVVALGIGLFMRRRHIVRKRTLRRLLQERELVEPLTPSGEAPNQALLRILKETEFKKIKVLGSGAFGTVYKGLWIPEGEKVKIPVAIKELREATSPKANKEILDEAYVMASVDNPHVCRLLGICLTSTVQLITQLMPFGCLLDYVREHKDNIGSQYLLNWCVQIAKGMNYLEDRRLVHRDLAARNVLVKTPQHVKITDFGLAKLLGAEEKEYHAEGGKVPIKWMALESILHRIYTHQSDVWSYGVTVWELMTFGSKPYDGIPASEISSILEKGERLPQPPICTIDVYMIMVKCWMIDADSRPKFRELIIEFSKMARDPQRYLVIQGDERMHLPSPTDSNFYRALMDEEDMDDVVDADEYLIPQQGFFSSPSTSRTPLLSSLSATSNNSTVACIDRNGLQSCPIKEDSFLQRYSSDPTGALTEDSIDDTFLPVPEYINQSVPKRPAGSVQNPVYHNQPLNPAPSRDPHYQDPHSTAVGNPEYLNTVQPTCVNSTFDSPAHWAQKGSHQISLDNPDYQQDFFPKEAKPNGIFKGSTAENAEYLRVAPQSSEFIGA

HepG2 [4] = assay: Induction of apoptosis in human HepG2 cells assessed as apoptotic cells at 1 uM after 3 days using annexin-V/PI double staining by flow cytometry (reference value: 0.98%); assay type: functional
HepG2 [5] = assay: Induction of apoptosis in human HepG2 cells assessed as apoptotic cells at 2 uM after 3 days using annexin-V/PI double staining by flow cytometry (reference value: 0.98%); assay type: functional
HepG2 [6] = assay: Induction of apoptosis in human HepG2 cells after 3 days using annexin-V/PI double staining by flow cytometry; assay type: functional, cell-based

| SMILES | IC50 (HepG2 [1]) [µM] | IC50 [2] [µM] | IC50 [3] [µM] | Activity (HepG2 [4]) [%] | Activity (HepG2 [5]) [%] | Activity (HepG2 [6]) |
| --- | --- | --- | --- | --- | --- | --- |
| Clc1ccc(CNc2ccc3ncnc(Nc4cccc(Br)c4)c3c2)cc1 | 0.92 | 1.82 | 1.64 | – | – | – |
| Oc1ccccc1CNc1ccc2ncnc(Nc3cccc(Br)c3)c2c1 | 1.26 | 1.87 | 3.22 | – | – | – |
| Fc1ccc(CNc2ccc3ncnc(Nc4cccc(Cl)c4)c3c2)cc1 | 2.69 | 2.95 | – | – | – | – |
| Clc1ccc(CNc2ccc3ncnc(Nc4cccc(Cl)c4)c3c2)cc1 | 1.78 | 2.67 | 4.41 | – | – | – |
| Clc1cccc(Nc2ncnc3ccc(NCc4ccc(Br)cc4)cc23)c1 | 3.81 | 4.01 | 5.67 | – | – | – |
| Fc1ccc(CNc2ccc3ncnc(Nc4cccc(Br)c4)c3c2)cc1 | 1.77 | 2.09 | – | – | – | – |
| COc1ccccc1CNc1ccc2ncnc(Nc3cccc(Br)c3)c2c1 | 8.82 | 12.5 | 11.2 | – | – | – |
| COc1ccc(CNc2ccc3ncnc(Nc4cccc(Cl)c4)c3c2)cc1 | 5.26 | 8.43 | – | – | – | – |
| Clc1cccc(Nc2ncnc3ccc(NCc4ccccc4Br)cc23)c1 | 4.17 | 5.83 | – | – | – | – |
| Brc1cccc(Nc2ncnc3ccc(NCc4ccccc4Br)cc23)c1 | 2.76 | 4.38 | – | – | – | – |
| COc1ccccc1CNc1ccc2ncnc(Nc3cccc(Cl)c3)c2c1 | 9.85 | 14.8 | 13.9 | – | – | – |
| Clc1ccccc1CNc1ccc2ncnc(Nc3cccc(Br)c3)c2c1 | 1.82 | 3.74 | – | – | – | – |
| Brc1ccc(CNc2ccc3ncnc(Nc4cccc(Br)c4)c3c2)cc1 | 1.41 | 2.21 | 3.13 | – | – | – |
| Oc1ccc(CNc2ccc3ncnc(Nc4cccc(Br)c4)c3c2)cc1 | 0.28 | 0.59 | – | 20.8 | 54.2 | Dose-dependent effect |
| COc1ccc(CNc2ccc3ncnc(Nc4cccc(Br)c4)c3c2)cc1 | 5.43 | 10.4 | – | – | – | – |
| Oc1ccc(CNc2ccc3ncnc(Nc4cccc(Cl)c4)c3c2)cc1 | 1.52 | 1.58 | 1.87 | – | – | – |
| C#Cc1cccc(Nc2ncnc3cc(OCCOC)c(OCCOC)cc23)c1 [ERLOTINIB] | – | 0.02 | – | – | – | – |
| Oc1ccccc1CNc1ccc2ncnc(Nc3cccc(Cl)c3)c2c1 | 2.08 | 3.18 | 3.54 | – | – | – |
| Clc1cccc(Nc2ncnc3ccc(NCc4ccccc4Cl)cc23)c1 | 5.33 | 7.12 | – | – | – | – |
